According to ChEMBL document CHEMBL2169868, “Flavone-based novel antidiabetic and antidyslipidemic agents” (J Med Chem, 2012):
Active and inactive are the calls of the source. The rule behind the calls is not given here.

Columns and labels:
[1] = system: Syrian golden hamster; experiment: Antidyslipidemic activity in high fructose and high-fat diet fed dyslipidemic Syrian golden hamster model assessed as reduction in LDL-cholesterol level at 100 mg/kg/day for 7 days; type: functional, Mesocricetus auratus; design: scale not given: the % may be the effect or the level left
Outline: (§1)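 Syrian golden hamsters fed high-fructose high-fat diet; oral dosing in 1% gum acacia at 10, 30, 100 mg/kg (or 25 mg/kg) for 7 days, sham control given vehicle; plasma TG, cholesterol, LDL-C, HDL-C, glycerol and NEFA (kits), lipoprotein lipase activity and body weight; % change versus HFD control, six hamsters per group.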

[2] = system: Syrian golden hamster; experiment: Antidyslipidemic activity in high fructose and high-fat diet fed dyslipidemic Syrian golden hamster model assessed as reduction in body weight at 100 mg/kg/day for 7 days; type: functional, organism-based; conditions: Mesocricetus auratus; outline: as §1
[3] = system: Syrian golden hamster; experiment: Antidyslipidemic activity in high fructose and high-fat diet fed dyslipidemic Syrian golden hamster model assessed as reduction in body weight at 25 mg/kg/day for 7 days; type: functional, Mesocricetus auratus; design: scale not given: the % may be the effect or the level left; outline: as §1
[4] = system: Syrian golden hamster; experiment: Antidyslipidemic activity in high fructose and high-fat diet fed dyslipidemic Syrian golden hamster model assessed as reduction in LDL-cholesterol level at 30 mg/kg/day, po for 7 day, po; type: functional, Mesocricetus auratus; design: scale not given: the % may be the effect or the level left; outline: as §1
[5] = system: Rattus norvegicus; experiment: Antidiabetic activity in sucrose challenged streptozotocin-induced diabetic Sprague-Dawley rat model assessed as reduction in glucose levels at 100 mg/kg, po measured after 24 hrs; type: functional
[6] = system: Syrian golden hamster; experiment: Antidyslipidemic activity in high fructose and high-fat diet fed dyslipidemic Syrian golden hamster model assessed as reduction in glycerol level at 30 mg/kg/day, po for 7 day, po; type: functional, Mesocricetus auratus; design: scale not given: the % may be the effect or the level left; outline: as §1
[7] = system: Rattus norvegicus; experiment: Antihyperlipidemic activity in Triton-induced dyslipidemic Wistar rat model assessed as reduction in triglyceride level at 100 mg/kg, po; type: functional; design: scale not given: the % may be the effect or the level left
Outline: (§2)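 Male Wistar rats, 8−10 weeks, about 160 g, fed normal pellet diet. Triton X-100 given at 400 mg/kg ip; compound given orally in 1% gum acacia. Retro-orbital blood taken 18 h after Triton and serum separated at 1500g for 10 min. TG and cholesterol measured by kit. Mean % change versus dyslipidemic control, 5 animals.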

[8] = system: Syrian golden hamster; experiment: Antidyslipidemic activity in high fructose and high-fat diet fed dyslipidemic Syrian golden hamster model assessed as reduction in triglyceride level at 100 mg/kg/day for 7 days; type: functional, Mesocricetus auratus; design: scale not given: the % may be the effect or the level left; outline: as §1
[9] = system: Syrian golden hamster; experiment: Antidyslipidemic activity in high fructose and high-fat diet fed dyslipidemic Syrian golden hamster model assessed as increase in lipoprotein lipase level at 30 mg/kg/day, po for 7 day, po; type: functional, Mesocricetus auratus; outline: as §1
[10] = system: Syrian golden hamster; experiment: Antidyslipidemic activity in high fructose and high-fat diet fed dyslipidemic Syrian golden hamster model assessed as reduction in NEFA level at 30 mg/kg/day, po for 7 day, po; type: functional, Mesocricetus auratus; design: scale not given: the % may be the effect or the level left; outline: as §1
[11] = system: Rattus norvegicus; experiment: Antihyperlipidemic activity in Triton-induced dyslipidemic Wistar rat model assessed as reduction in phospholipid level at 100 mg/kg, po; type: functional; design: scale not given: the % may be the effect or the level left; outline: as §2
[12] = system: Syrian golden hamster; experiment: Reduction in body weight in high fructose and high-fat diet fed dyslipidemic Syrian golden hamster model at 30 mg/kg/day, po for 7 days; type: functional, Mesocricetus auratus; design: scale not given: the % may be the effect or the level left
Outline: (§3)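 HFD-fed Syrian golden hamsters, six per group, fed a high-fructose diet. Oral dosing in 1% gum acacia for 7 days. Sham group received vehicle. Plasma TG was measured and body weight tracked. Results given as % change versus HFD control.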

[13] = system: Syrian golden hamster; experiment: Antidyslipidemic activity in high fructose and high-fat diet fed dyslipidemic Syrian golden hamster model assessed as reduction in LDL-cholesterol level at 25 mg/kg/day for 7 days; type: functional, Mesocricetus auratus; design: scale not given: the % may be the effect or the level left; outline: as §1
[14] = system: Syrian golden hamster; experiment: Antidyslipidemic activity in high fructose and high-fat diet fed dyslipidemic Syrian golden hamster model assessed as reduction in triglyceride level at 30 mg/kg/day, po for 7 day, po; type: functional, Mesocricetus auratus; design: scale not given: the % may be the effect or the level left; outline: as §3
[15] = system: Rattus norvegicus; experiment: Antidiabetic activity in sucrose challenged streptozotocin-induced diabetic Sprague-Dawley rat model assessed as reduction in glucose levels at 100 mg/kg, po measured after 5 hrs; type: functional; design: scale not given: the % may be the effect or the level left
[16] = system: Rattus norvegicus; experiment: Antidiabetic activity in sucrose loaded Wistar rat model assessed as reduction in glucose levels at 100 mg/kg, po; type: functional; design: scale not given: the % may be the effect or the level left
[17] = system: Syrian golden hamster; experiment: Antidyslipidemic activity in high fructose and high-fat diet fed dyslipidemic Syrian golden hamster model assessed as increase in HDL-cholesterol level at 30 mg/kg/day, po for 7 day, po; type: functional, Mesocricetus auratus; outline: as §1
[18] = system: Rattus norvegicus; experiment: Antihyperlipidemic activity in Triton-induced dyslipidemic Wistar rat model assessed as reduction in cholesterol level at 100 mg/kg, po; type: functional; design: scale not given: the % may be the effect or the level left; outline: as §2
[19] = system: Syrian golden hamster; experiment: Antidyslipidemic activity in high fructose and high-fat diet fed dyslipidemic Syrian golden hamster model assessed as reduction in triglyceride level at 25 mg/kg/day for 7 days; type: functional, Mesocricetus auratus; design: scale not given: the % may be the effect or the level left; outline: as §3
[20] = system: Mus musculus; experiment: Antidyslipidemic activity in diabetic C57BL/KsJ db/db mouse model assessed as increase in plasma HDL-C/cholesterol ratio at 25 mg/kg, po qd for 10 days; type: functional
Outline: (§4)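 db/db mice (blood glucose 200−350, TG 170−250, cholesterol 170−250, HDL-C 32−40 mg/dL) dosed orally at 25 mg/kg daily for 10 days; retro-orbital blood taken on day 11 for plasma TG, cholesterol and HDL-C (and HDL-C/CHOL ratio); mean % change versus vehicle control, 5 mice per group; Student t test.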

[21] = system: Mus musculus; experiment: Antidyslipidemic activity in diabetic C57BL/KsJ db/db mouse model assessed as reduction in plasma triglyceride level at 25 mg/kg, po qd for 10 days; type: functional; design: scale not given: the % may be the effect or the level left; outline: as §4
[22] = system: Syrian golden hamster; experiment: Antidyslipidemic activity in high fructose and high-fat diet fed dyslipidemic Syrian golden hamster model assessed as increase in HDL-cholesterol level at 100 mg/kg/day for 7 days; type: functional, Mesocricetus auratus
[23] = system: Mus musculus; experiment: Antihyperglycemic activity in diabetic C57BL/KsJ db/db mouse model assessed as reduction in hyperglycemia at 25 mg/kg, po qd for 10 days; type: functional; design: scale not given: the % may be the effect or the level left
Outline: (§5)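 db/db mice (C57BL/KsJ, 12−18 weeks, 40−50 g, glucose 200−350 mg/dL), housed at 23 ± 2.0 °C on a 12 h light cycle. Oral dosing daily for 10 days. Blood glucose checked each morning through day 9. Body weight recorded daily from day 1 to day 10. Mean % change versus vehicle, 5 mice per group; Student t test.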

[24] = system: Mus musculus; experiment: Antihyperglycemic activity in diabetic C57BL/KsJ db/db mouse model assessed as improvement in glucose tolerance in hyperglycemia at 25 mg/kg, po qd for 10 days; type: functional
Outline: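 Male/female C57BL/KsJ db/db mice, 12−18 weeks, 40−50 g, selected for glucose 200−350 mg/dL. Oral dosing daily for 10 days. OGTT on day 10 after an overnight fast: compound at −30 min, then 3 g/kg oral glucose at 0 min. Glucose read at 30, 60, 90 and 120 min. AUC taken versus vehicle, 5 mice per group.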

[25] = system: Mus musculus; experiment: Antihyperglycemic activity in diabetic C57BL/KsJ db/db mouse model assessed as reduction in plasma insulin level in hyperglycemia at 25 mg/kg, po qd for 10 days; type: functional; design: scale not given: the % may be the effect or the level left
Outline: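 db/db mice dosed orally every day for 10 days. On day 11, retro-orbital blood was drawn and plasma insulin measured. Mean % change versus vehicle-treated control, 5 mice per group; Student t test.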

[26] = system: Syrian golden hamster; experiment: Antidyslipidemic activity in high fructose and high-fat diet fed dyslipidemic Syrian golden hamster model assessed as reduction in cholesterol level at 100 mg/kg/day for 7 days; type: functional, Mesocricetus auratus; design: scale not given: the % may be the effect or the level left
[27] = system: Mus musculus; experiment: Antidyslipidemic activity in diabetic C57BL/KsJ db/db mouse model assessed as increase in plasma HDL-cholesterol level at 25 mg/kg, po qd for 10 days; type: functional; outline: as §4
[28] = system: Mus musculus; experiment: Reduction in body weight in diabetic C57BL/KsJ db/db mouse model in hyperglycemia at 25 mg/kg, po qd for 10 days relative to untreated control; type: functional; outline: as §5
[29] = system: Mus musculus; experiment: Antidyslipidemic activity in diabetic C57BL/KsJ db/db mouse model assessed as reduction in plasma cholesterol level at 25 mg/kg, po qd for 10 days; type: functional; design: scale not given: the % may be the effect or the level left; outline: as §4

Q: CC(C)OC(=O)C(C)(C)Oc1ccc(C(=O)c2ccc(Cl)cc2)cc1 [FENOFIBRATE] was tested. Which Activity [1] did it give?
A: Its Activity is 56.3%.

Q: And the Activity [2]?
A: The Activity was “Active”.

Q: And the Activity [3]?
A: Its Activity is 6.78%.

Q: And the Activity [4]?
A: Its Activity is 32.3%.

Q: What about the Activity [5] of the same molecule?
A: The Activity was “inactive”.

Q: And the Activity [6]?
A: The Activity was 22.1%.

Q: And the Activity [7]?
A: Its Activity is 32.9%.

Q: And the Activity [8]?
A: The Activity was 53.4%.

Q: What about the Activity [9] of the same molecule?
A: Its Activity is 24.7%.

Q: And the Activity [10]?
A: Its Activity is 22.2%.

Q: What about the Activity [11] of the same molecule?
A: Its Activity is 30.3%.

Q: And the Activity [12]?
A: Its Activity is 10.2%.

Q: And the Activity [13]?
A: Its Activity is 26.8%.

Q: And the Activity [14]?
A: The Activity was 30.2%.

Q: What about the Activity [15] of the same molecule?
A: The Activity was 1.47%.

Q: What about the Activity [16] of the same molecule?
A: The Activity was 6.43%.

Q: And the Activity [17]?
A: Its Activity is 9.68%.

Q: What about the Activity [18] of the same molecule?
A: Its Activity is 18.9%.

Q: And the Activity [19]?
A: The Activity was 25.5%.

Q: Which Activity [1] does the source give for CC(C)NCC(O)COc1ccc2c(=O)cc(-c3cc(O)cc(O)c3)oc2c1 (racemic) here?
A: Its Activity is 47.7%.

Q: What about the Activity [2] of the same molecule?
A: The Activity was “Active”.

Q: What about the “Percent increase in HDL-C/cholesterol ratio vs vehicle” value [20] of the same molecule?
A: Its value is 32.1.

Q: What about the Activity [21] of the same molecule?
A: Its Activity is 14.2%.

Q: And the Activity [22]?
A: The Activity was 14.9%.

Q: And the Activity [23]?
A: Its Activity is 39.5%.

Q: And the Activity [24]?
A: The Activity was 33.2%.

Q: And the Activity [7]?
A: The Activity was 32%.

Q: And the Activity [8]?
A: Its Activity is 48.9%.

Q: What about the Activity [11] of the same molecule?
A: The Activity was 28%.

Q: What about the Activity [25] of the same molecule?
A: Its Activity is 22.3%.

Q: What about the Activity [26] of the same molecule?
A: Its Activity is 13.8%.

Q: And the Activity [27]?
A: The Activity was 11.8%.

Q: And the Activity [16]?
A: The Activity was 29%.

Q: What about the Activity [28] of the same molecule?
A: Its Activity is “inactive”.

Q: What about the Activity [18] of the same molecule?
A: The Activity was 32%.

Q: And the Activity [29]?
A: The Activity was 15.3%.
